Reference: ChEMBL document CHEMBL5678805, “Intermittent administration of MEK inhibitor GDC-0973 plus PI3K inhibitor GDC-0941 triggers robust apoptosis and tumor growth inhibition” (Cancer Res, 2012)
Calls of active or inactive are those of the source. The calls are words filed in the database; no cut-off is given here.

How the values were obtained:
[1] = molecular target: Rho-associated protein kinase 1 (Homo sapiens, UniProt Q13464); assay: Inhibition of ROCK1 (unknown origin)
DLD-1 = assay: Antitumor activity against human DLD-1 cells harboring KRAS G13D/IDH1 G97D/SMO T640A/APC I1417 mutant xenografted in mouse assessed as tumor growth inhibition at 5 mg/kg, po; type: functional; settings: read-out: TGI
Summary of the method: (§1)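 Single-agent dose ranging in human tumor xenograft mice at 2.5, 5 or 10 mg/kg oral. Tumor volume was measured by caliper as (L×W×W)/2. %TGI = 100×[1 − AUC(treatment/d)/AUC(vehicle/d)] from the fitted growth curve per dose group, relative to vehicle.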

[2] = molecular target: Hepatocyte growth factor receptor (Homo sapiens, UniProt P08581); assay: Inhibition of Met (unknown origin)
A2058 [3] = assay: Antitumor activity against human A2058 cells harboring BRAF V600E/PTEN deletion mutant xenografted in mouse assessed as decrease in tumor volume at 10 mg/kg, po administered once weekly for 21 days in presence of GDC-0980 by digital calipers analysis; type: functional, organism-based; settings: time 21.0 day
[4] = molecular target: Tyrosine-protein kinase SYK (Homo sapiens, UniProt P43405); assay: Inhibition of SYK (unknown origin)
Casein kinase I = assay: Inhibition of CK1 (unknown origin); type: protein assay, Homo sapiens
[5] = molecular target: Receptor-type tyrosine-protein kinase FLT3 (Homo sapiens, UniProt P36888); assay: Inhibition of Flt3 (unknown origin)
A-375 [6] = assay: Antitumor activity against human A-375 cells harboring BRAF V600E/CDKN2A E61 mutant xenografted in mouse assessed as tumor growth inhibition at 5 mg/kg, po; type: functional; settings: A-375, read-out: TGI
Summary of the method: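 Mice carrying human tumor xenografts dosed orally once daily for 21 consecutive days. Tumor volume measured by calipers as (L×W×W)/2. %TGI = 100×[1 − AUC(treatment/day)/AUC(vehicle/day)], using the area under the fitted growth curve relative to vehicle.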

HCT-116 [7] = assay: Antitumor activity against human HCT-116 cells harboring KRAS G13D/PIK3CA […]/CTNNB1 S45del/CDKN2A G23fs mutant xenografted in mouse assessed as tumor growth inhibition at 2.5 mg/kg, po; type: functional; settings: read-out: TGI; summary of the method: as §1
Ephrin type-A receptor 2 = Ephrin type-A receptor 2 (Homo sapiens, UniProt P29317); assay: Inhibition of EphA2 (unknown origin)
[8] = Antitumor activity against human A375.X1 cells xenografted in mouse assessed as tumor growth inhibition at 20 mg/kg, po administered every third day for 21 days; type: functional; settings: A375.X1, 504 h, time 21 day, read-out: TGI
Summary of the method: (§2)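 Human tumor xenografts in mice. Drugs given orally, as single agents or combined with the PI3K inhibitor. Schedules were daily (QD) or every third day (Q3D) over 21 days. Tumor volume was measured by caliper as (L×W×W)/2. %TGI = 100×[1 − AUC(treatment/d)/AUC(vehicle/d)] from fitted growth curves, with group means. Tumor lysates were immunoblotted for pS6.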

[9] = molecular target: Epidermal growth factor receptor (Homo sapiens, UniProt P00533); assay: Inhibition of EGFR (unknown origin)
Sequence of Epidermal growth factor receptor (P00533 whole entry): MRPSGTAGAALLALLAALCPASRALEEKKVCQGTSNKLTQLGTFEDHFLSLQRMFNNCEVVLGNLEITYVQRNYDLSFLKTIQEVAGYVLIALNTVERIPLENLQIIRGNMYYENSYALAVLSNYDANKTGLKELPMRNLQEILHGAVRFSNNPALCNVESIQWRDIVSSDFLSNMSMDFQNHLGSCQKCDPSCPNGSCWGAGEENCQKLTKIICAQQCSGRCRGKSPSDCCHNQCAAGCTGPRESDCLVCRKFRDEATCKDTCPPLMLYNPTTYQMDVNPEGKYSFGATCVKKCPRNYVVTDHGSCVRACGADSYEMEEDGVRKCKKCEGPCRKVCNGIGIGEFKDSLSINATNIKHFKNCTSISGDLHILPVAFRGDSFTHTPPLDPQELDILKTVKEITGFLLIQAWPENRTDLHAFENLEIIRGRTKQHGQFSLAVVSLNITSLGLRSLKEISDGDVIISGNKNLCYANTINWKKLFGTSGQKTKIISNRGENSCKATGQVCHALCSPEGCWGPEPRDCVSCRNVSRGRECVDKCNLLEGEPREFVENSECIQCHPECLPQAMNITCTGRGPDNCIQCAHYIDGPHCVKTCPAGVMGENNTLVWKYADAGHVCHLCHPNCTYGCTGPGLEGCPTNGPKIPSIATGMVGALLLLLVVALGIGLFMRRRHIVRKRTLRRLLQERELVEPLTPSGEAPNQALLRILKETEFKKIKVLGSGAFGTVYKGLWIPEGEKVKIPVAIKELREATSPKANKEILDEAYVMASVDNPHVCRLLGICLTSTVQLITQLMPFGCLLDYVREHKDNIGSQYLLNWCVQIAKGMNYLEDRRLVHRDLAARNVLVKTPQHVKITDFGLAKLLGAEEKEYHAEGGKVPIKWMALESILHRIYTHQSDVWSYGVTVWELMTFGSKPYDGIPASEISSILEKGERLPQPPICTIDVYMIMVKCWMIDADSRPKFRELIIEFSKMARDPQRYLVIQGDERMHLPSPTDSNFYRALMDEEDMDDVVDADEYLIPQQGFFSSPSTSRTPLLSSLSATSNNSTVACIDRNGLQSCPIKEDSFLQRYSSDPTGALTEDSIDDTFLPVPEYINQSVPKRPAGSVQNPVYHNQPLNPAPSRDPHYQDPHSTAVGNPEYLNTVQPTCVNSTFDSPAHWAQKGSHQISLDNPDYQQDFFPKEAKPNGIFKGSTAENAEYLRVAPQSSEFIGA

888-mel = assay: Inhibition of PI3K/MEK signaling pathway in human 888-mel cells assessed as decrease in ERK phosphorylation by incubated for 24 hrs by Western blot analysis; type: cell-based
[10] = molecular target: Protein kinase C gamma type (Homo sapiens, UniProt P05129); assay: Inhibition of PKCg (unknown origin)
HCT-116 [11] = assay: Antitumor activity against human HCT-116 cells harboring KRAS G13D/PIK3CA […]/CTNNB1 S45del/CDKN2A G23fs mutant xenografted in mouse assessed as tumor growth inhibition at 5 mg/kg, po; type: functional; settings: read-out: TGI; summary of the method: as §1
[12] = molecular target: Tyrosine-protein kinase ABL1 (Homo sapiens, UniProt P00519); assay: Inhibition of Abl (unknown origin)
[13] = molecular target: Vascular endothelial growth factor receptor 3 (Homo sapiens, UniProt P35916); assay: Inhibition of Flt4 (unknown origin)
Sequence of Vascular endothelial growth factor receptor 3 (P35916 whole entry): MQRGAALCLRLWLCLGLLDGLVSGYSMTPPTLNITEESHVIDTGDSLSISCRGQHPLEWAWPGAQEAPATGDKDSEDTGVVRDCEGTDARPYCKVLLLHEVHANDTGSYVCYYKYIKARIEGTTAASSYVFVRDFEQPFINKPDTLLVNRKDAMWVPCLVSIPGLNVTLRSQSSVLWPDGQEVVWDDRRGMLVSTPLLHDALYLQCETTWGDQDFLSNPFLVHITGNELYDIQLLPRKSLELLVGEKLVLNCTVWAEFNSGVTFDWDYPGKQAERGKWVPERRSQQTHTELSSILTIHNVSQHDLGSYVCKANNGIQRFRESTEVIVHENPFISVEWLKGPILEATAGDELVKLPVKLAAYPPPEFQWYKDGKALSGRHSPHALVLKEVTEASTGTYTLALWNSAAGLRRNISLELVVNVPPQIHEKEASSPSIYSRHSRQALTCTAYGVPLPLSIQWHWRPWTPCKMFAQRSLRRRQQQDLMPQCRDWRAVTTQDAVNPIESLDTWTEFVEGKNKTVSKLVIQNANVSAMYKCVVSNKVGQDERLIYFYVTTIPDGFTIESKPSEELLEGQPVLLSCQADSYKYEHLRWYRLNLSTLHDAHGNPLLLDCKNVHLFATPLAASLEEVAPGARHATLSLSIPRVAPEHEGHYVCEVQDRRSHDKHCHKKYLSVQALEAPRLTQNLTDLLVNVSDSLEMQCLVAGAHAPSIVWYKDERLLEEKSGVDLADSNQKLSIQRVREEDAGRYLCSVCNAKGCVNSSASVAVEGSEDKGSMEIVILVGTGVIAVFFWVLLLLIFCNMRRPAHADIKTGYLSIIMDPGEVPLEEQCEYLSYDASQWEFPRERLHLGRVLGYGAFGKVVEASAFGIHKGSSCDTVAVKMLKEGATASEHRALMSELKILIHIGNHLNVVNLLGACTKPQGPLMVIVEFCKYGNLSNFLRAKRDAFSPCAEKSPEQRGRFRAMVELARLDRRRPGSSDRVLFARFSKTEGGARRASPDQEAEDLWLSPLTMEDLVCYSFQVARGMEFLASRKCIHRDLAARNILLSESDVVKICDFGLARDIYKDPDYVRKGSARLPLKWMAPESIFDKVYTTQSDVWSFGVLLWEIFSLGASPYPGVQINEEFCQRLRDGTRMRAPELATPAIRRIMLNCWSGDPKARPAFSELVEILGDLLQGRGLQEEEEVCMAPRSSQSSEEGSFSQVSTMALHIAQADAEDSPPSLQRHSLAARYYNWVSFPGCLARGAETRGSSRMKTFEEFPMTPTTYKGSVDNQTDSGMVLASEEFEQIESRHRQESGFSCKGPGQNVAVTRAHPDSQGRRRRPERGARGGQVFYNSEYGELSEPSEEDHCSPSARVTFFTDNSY

[14] = Inhibition of PKA (unknown origin); design: species or system Homo sapiens
NCI-H2122 = assay: Antitumor activity against human NCI-H2122 cells xenografted in mouse assessed as tumor growth inhibition at 5 mg/kg, po administered once a day for 21 days; type: functional; settings: NCI-H2122, 504 h, read-out: TGI, time 21 day
Summary of the method: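 Mice bearing NCI-H2122 xenografts were given MEK inhibitor, PI3K inhibitor, or both, orally once daily for 21 consecutive days at the doses labeled. Caliper tumor volumes were calculated as (L×W×W)/2. %TGI was derived from the AUC of the fitted growth curve per day relative to vehicle.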

[15] = molecular target: Platelet-derived growth factor receptor beta (Homo sapiens, UniProt P09619); assay: Inhibition of PDGFR beta (unknown origin)
Sequence of Platelet-derived growth factor receptor beta (P09619 whole entry): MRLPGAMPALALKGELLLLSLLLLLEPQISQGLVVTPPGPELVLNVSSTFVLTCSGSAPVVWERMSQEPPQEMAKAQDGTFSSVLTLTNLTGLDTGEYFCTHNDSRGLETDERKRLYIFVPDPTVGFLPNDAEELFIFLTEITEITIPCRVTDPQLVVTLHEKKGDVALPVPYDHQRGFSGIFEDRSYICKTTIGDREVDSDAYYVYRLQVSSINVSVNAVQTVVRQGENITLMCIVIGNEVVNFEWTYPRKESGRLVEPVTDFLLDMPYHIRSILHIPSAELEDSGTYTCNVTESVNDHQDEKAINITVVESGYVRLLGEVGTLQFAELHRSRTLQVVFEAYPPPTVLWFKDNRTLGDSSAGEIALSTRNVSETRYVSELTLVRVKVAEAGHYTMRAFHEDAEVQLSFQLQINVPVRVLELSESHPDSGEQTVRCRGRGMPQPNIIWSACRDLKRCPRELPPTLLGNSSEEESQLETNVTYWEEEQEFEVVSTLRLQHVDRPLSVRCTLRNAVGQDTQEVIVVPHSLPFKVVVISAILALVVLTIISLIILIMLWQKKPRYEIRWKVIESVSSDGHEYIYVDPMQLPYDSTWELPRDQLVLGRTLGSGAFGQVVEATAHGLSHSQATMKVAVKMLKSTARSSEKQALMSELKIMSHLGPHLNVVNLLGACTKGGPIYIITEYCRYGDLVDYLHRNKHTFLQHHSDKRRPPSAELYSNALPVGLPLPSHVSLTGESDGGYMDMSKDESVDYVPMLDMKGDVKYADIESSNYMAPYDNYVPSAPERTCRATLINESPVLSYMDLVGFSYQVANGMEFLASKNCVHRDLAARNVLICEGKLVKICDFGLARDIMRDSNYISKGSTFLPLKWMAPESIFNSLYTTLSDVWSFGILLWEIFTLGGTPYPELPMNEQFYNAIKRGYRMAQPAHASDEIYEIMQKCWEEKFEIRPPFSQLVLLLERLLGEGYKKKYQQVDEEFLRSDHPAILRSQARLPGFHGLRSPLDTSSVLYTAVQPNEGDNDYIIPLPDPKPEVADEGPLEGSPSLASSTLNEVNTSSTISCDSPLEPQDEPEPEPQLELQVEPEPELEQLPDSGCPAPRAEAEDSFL

A549 = assay: Antitumor activity against human A549 cells harboring KRAS G12S/LKB1Q37/SMARCA4 Q729/CDKN2A mutant xenografted in mouse assessed as tumor growth inhibition at 5 mg/kg, po; type: functional; settings: read-out: TGI; summary of the method: as §1
KP-4 = assay: Antitumor activity against human KP-4 cells harboring KRAS G12D mutant xenografted in mouse assessed as tumor growth inhibition at 5 mg/kg, po; type: functional; settings: read-out: TGI; summary of the method: as §1
A2058 [16] = assay: Inhibition of PI3K/MEK signaling pathway in human A2058 cells assessed as decrease in ERK phosphorylation by incubated for 24 hrs by Western blot analysis; type: cell-based
[17] = molecular target: BDNF/NT-3 growth factors receptor (Homo sapiens, UniProt Q16620); assay: Inhibition of TrkB (unknown origin)
Sequence of BDNF/NT-3 growth factors receptor (Q16620 whole entry): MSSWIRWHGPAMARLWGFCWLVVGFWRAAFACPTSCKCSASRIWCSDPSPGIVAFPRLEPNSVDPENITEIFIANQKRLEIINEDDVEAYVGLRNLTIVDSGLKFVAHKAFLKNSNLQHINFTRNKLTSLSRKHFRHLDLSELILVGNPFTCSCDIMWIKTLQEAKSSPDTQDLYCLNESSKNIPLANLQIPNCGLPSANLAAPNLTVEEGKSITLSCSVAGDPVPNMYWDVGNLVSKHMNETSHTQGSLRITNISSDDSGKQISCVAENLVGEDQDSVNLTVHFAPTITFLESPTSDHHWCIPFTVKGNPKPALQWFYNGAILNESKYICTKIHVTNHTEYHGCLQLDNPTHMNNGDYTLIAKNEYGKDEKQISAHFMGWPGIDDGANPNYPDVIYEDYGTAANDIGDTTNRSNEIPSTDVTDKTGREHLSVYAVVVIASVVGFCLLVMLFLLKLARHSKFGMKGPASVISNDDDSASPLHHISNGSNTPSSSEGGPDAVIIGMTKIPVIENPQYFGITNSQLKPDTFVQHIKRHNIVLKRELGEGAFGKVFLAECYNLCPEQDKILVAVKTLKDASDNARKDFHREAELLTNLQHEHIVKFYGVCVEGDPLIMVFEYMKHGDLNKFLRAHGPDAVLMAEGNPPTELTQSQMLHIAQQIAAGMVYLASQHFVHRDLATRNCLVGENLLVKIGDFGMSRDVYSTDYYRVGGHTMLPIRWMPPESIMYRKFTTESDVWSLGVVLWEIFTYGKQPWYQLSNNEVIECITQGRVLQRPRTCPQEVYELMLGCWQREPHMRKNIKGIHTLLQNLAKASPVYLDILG

[18] = molecular target: Tyrosine-protein kinase BTK (Homo sapiens, UniProt Q06187); assay: Inhibition of Btk (unknown origin)
[19] = Antitumor activity against human A375.X1 cells xenografted in mouse assessed as tumor growth inhibition at 3 mg/kg, po administered once a day for 21 days; type: functional; settings: A375.X1, 504 h, read-out: TGI, time 21 day; summary of the method: as §2
NCI-H441 = assay: Antitumor activity against human NCI-H441 cells harboring KRAS G12V/TP53 R158L/MET high mutant xenografted in mouse assessed as tumor growth inhibition at 5 mg/kg, po; type: functional; settings: read-out: TGI
Summary of the method: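 Human tumor xenografts in mice were dosed orally at the indicated mg/kg. Tumor volume was measured with calipers as (L×W×W)/2. %TGI = 100 × [1 − (AUC treatment/d)/(AUC vehicle/d)], using the area under the fitted tumor-growth curve per day for each dose group relative to vehicle.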

[20] = molecular target: Testis-specific serine/threonine-protein kinase 1 (Homo sapiens, UniProt Q9BXA7); assay: Inhibition of TSSK1 (unknown origin)
Sequence of Testis-specific serine/threonine-protein kinase 1 (Q9BXA7 whole entry): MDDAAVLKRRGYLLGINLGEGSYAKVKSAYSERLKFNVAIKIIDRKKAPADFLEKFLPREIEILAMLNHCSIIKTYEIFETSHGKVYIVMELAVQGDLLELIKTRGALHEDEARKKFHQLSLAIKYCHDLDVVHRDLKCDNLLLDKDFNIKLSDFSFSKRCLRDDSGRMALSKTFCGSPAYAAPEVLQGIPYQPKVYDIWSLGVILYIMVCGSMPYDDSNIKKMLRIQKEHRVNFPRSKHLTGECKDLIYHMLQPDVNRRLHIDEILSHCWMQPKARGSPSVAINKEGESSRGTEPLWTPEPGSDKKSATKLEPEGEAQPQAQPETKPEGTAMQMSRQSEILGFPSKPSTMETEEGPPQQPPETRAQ

A-375 [21] = assay: Antitumor activity against human A-375 cells xenografted in mouse assessed as decrease in pS6 level at 5 mg/kg, po administered for 4 days and measured after 2 hrs in presence of 4-(2-(1H-indazol-4-yl)-6-((4-(methylsulfonyl)piperazin-1-yl)methyl)thieno[3,2-d]pyrimidin-4-yl)morpholine; type: functional, organism-based; settings: time 98.0 hrs
[22] = molecular target: Homeodomain-interacting protein kinase 1 (Homo sapiens, UniProt Q86Z02); assay: Inhibition of HIPK1 (unknown origin)

SMILES: O=C(c1ccc(F)c(F)c1Nc1ccc(I)cc1F)N1CC(O)([C@@H]2CCCCN2)C1 [COBIMETINIB]
- IC50 [1]: > 10 µM
- inhibition in vivo at 5 mg/kg (DLD-1): 50.2%
- IC50 [2]: > 10 µM
- Activity (A2058 [3]): Active
- IC50 [4]: > 10 µM
- IC50 (Casein kinase I): > 10 µM
- IC50 [5]: > 10 µM
- inhibition in vivo at 5 mg/kg (A-375 [6]): 120%
- inhibition in vivo at 2.5 mg/kg (HCT-116 [7]): 34%
- IC50 (Ephrin type-A receptor 2): > 10 µM
- inhibition in vivo at 20 mg/kg [8]: 94%
- IC50 [9]: > 10 µM
- inhibition (888-mel): Active
- IC50 [10]: > 10 µM
- inhibition in vivo at 5 mg/kg (HCT-116 [11]): 68.7%
- IC50 [12]: > 10 µM
- IC50 [13]: > 10 µM
- IC50 [14]: > 10 µM
- inhibition in vivo at 5 mg/kg (NCI-H2122): 49%
- IC50 [15]: > 10 µM
- inhibition in vivo at 5 mg/kg (A549): 51.4%
- inhibition in vivo at 5 mg/kg (KP-4): 69.5%
- inhibition (A2058 [16]): Active
- IC50 [17]: > 10 µM
- IC50 [18]: > 10 µM
- inhibition in vivo at 3 mg/kg [19]: 87%
- inhibition in vivo at 5 mg/kg (NCI-H441): 59%
- IC50 [20]: > 10 µM
- Activity (A-375 [21]): Active
- IC50 [22]: > 10 µM
